What was measured:
[1] = molecular target: T1, Deoxyuridine 5'-triphosphate nucleotidohydrolase, mitochondrial (Homo sapiens, UniProt P33316); assay: Inhibitory constant against human deoxyuridine 5'-triphosphate nucleotidohydrolase expressed in Escherichia coli BL21 (DE3) cells
T1 sequence (P33316 whole entry): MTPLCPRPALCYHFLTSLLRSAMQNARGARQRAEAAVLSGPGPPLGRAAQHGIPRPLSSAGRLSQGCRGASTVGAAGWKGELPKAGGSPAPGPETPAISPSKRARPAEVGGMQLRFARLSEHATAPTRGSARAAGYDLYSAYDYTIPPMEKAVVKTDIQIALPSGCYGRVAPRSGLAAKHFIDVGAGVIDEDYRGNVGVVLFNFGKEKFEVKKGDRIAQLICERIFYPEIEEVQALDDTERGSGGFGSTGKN
Outline: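 Human dUTPase expressed in E. coli BL21(DE3) and purified like the Plasmodium enzyme (phosphocellulose, then gel filtration). dUTP hydrolysis followed continuously by stopped-flow as pH-indicator absorbance (cresol red/bicine, 50:2000 µM, 573 nm). Apparent KM from integrated Michaelis-Menten fits at each inhibitor concentration; Ki from linear KMapp versus [I].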

[2] = test system: L6; assay: In vitro cytotoxicity aganist rat skeletal myoblasts (L-6 cells) after 72 hours; format: functional, cell-based; conditions: L6, 72 h
Outline: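 L-6 rat skeletal myoblasts seeded at 4 × 10^4 cells/mL in RPMI 1640 with 10% FBS and 2 mM L-glutamine. After 24 h, medium replaced with a serial drug dilution, then 72 h at 37 °C, 5% CO2. Alamar Blue added for a further 2-4 h. Fluorescence read at ex 536/em 588 nm. Run twice independently, in duplicate.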

[3] = test system: Trypanosoma brucei rhodesiense; assay: Inhibitory constant against Trypanosoma brucei rhodesiense upon incubation with the compound at 37 degrees C under a 5% CO2 atmosphere for 72 hours; format: functional, organism-based
[4] = test system: Trypanosoma cruzi; assay: In vitro growth inhibitory activity against Trypanosoma cruzi in rat L-6 cells upon incubation at 37 degrees C in 5% CO2 atmosphere for 4 days; format: functional, organism-based; conditions: L6, 96 h
Outline: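 L-6 cells seeded at 2000 cells/well in RPMI 1640 with 10% FBS and 2 mM L-glutamine. After 24 h, 5000 T. cruzi Tulahuen C2C4 LacZ trypomastigotes added with serial drug dilutions, then 4 days at 37 °C, 5% CO2. CPRG/Nonidet substrate added and colour read at 540 nm after 2-4 h. IC50 from sigmoidal curve. Twice independently, in duplicate.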

[5] = molecular target: T2, dUTP pyrophosphatase (Plasmodium falciparum 3D7) (UniProt Q8II92); assay: Selectivity index for Plasmodium falciparum deoxyuridine 5'-triphosphate nucleotidohydrolase defined as (Ki Human)/(Ki Plasmodium falciparum); na= not relevant
T2 sequence (whole entry): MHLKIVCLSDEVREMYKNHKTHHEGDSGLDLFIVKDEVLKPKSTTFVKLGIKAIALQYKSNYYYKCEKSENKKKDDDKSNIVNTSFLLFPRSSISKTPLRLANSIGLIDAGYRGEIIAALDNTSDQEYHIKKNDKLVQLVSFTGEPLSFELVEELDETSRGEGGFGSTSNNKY
Outline: (§1)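 Ratio of human dUTPase Ki to P. falciparum dUTPase Ki. Both Ki values came from stopped-flow pH-indicator assays following dUTP hydrolysis, with Ki derived from the dependence of apparent KM on inhibitor concentration.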

[6] = molecular target: T3, dUTP pyrophosphatase (Leishmania major, UniProt O15826); assay: Inhibitory constant against Leishmania major deoxyuridine 5'-triphosphate nucleotidohydrolase
T3 sequence (O15826 whole entry): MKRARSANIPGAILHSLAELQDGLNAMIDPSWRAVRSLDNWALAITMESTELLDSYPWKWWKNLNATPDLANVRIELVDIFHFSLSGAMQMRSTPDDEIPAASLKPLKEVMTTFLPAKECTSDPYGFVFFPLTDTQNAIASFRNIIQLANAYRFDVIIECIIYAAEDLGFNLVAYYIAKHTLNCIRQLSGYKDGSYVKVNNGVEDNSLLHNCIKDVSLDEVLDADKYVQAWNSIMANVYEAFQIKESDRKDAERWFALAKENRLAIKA

[7] = test system: Plasmodium falciparum; assay: In vitro inhibitory activity against Plasmodium falciparum as [3H]hypoxanthine (50 uL) incorporation at 37C; format: functional, organism-based
[8] = molecular target: T4, dUTP pyrophosphatase (Plasmodium falciparum 3D7, UniProt Q8II92); assay: Inhibitory constant against Plasmodium falciparum deoxyuridine 5'-triphosphate nucleotidohydrolase expressed in Escherichia coli BL21 (DE3) cells
T4 sequence (Q8II92 whole entry): T2 sequence (whole entry)
Outline: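 Recombinant PfdUTPase expressed in E. coli BL21(DE3) and purified by phosphocellulose and gel filtration to ~96% purity. Continuous stopped-flow assay following proton release with cresol red/bicine (50:2000 µM, 573 nm). Mix: 30 nM enzyme, 50 µM dUTP, 5 mM MgCl2, 2.5 mM DTT, 1.25 mg/mL BSA, 100 mM KCl. KMapp from integrated Michaelis-Menten fits, plotted against [I] to give Ki.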

[9] = test system: Leishmania donovani; assay: In vitro growth inhibitory activity against Leishmania donovani amastigotes at 37 degrees C under a 5% CO2 atmosphere for 96 hours; format: functional, organism-based
Outline: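 Mouse peritoneal macrophages in RPMI 1640 with 10% heat-inactivated FBS, infected after 24 h with L. donovani amastigotes at 3:1 (amastigote:macrophage). Free amastigotes washed out at 4 h. Next day, drug-containing medium added for 96 h at 37 °C, 5% CO2. Slides methanol-fixed and Giemsa-stained. Percentage of infected macrophages scored microscopically versus control; IC50 by linear regression. Twice independently, in duplicate.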

[10] = molecular target: T2, dUTP pyrophosphatase (Plasmodium falciparum 3D7); assay: Selectivity index for Plasmodium falciparum deoxyuridine 5'-triphosphate nucleotidohydrolase defined as (Ki Human)/(Ki Plasmodium falciparum); outline: as §1

SMILES | Ki [1] [µM] | IC50 [2] [µM] | IC50 [3] [µM] | IC50 [4] [µM] | SI [5] | Ki [6] [µM] | IC50 [7] [µM] | Ki [8] [µM] | IC50 [9] [µM] | SI [10]
O=c1ccn(C2CC(F)C(CO[Si](c3ccccc3)(c3ccccc3)c3ccccc3)O2)c(=O)[nH]1 (centres undefined) | > 1000 | 86 | 4.5 | 84 | Not Relevant | > 1000 | 1 | 975 |  | 
CS(=O)(=O)NCC1OC(n2ccc(=O)[nH]c2=O)CC1O (centres undefined) | > 1000 | > 295 | 147 | > 295 |  | > 1000 | > 16 | 178 | > 98 | > 5
CCOP(=O)(OCC)OC[C@H]1O[C@@H](n2ccc(=O)[nH]c2=O)C[C@@H]1O | > 1000 | 198 | 37 | > 247 |  | > 1000 | > 14 | 316 | > 82 | > 3
CC(C)(C)[Si](C)(C)O[C@H]1C[C@H](n2ccc(=O)[nH]c2=O)O[C@@H]1CO | 119 | > 263 | 83 | > 263 |  | 114 | > 15 | 648 | > 88 | 0.2
CCOP(=O)(OCC)OC[C@H]1O[C@@H](n2ccc(=O)[nH]c2=O)C[C@@H]1O[Si](C)(C)C(C)(C)C | > 1000 | 108 | 35 | 41 |  | > 1000 | > 10 | 340 | 63 | > 3
O=C(OC[C@H]1O[C@@H](n2ccc(=O)[nH]c2=O)C[C@@H]1O)c1ccccc1 | > 1000 | > 271 | 117 | > 271 |  | > 1000 | > 15 | 268 | > 90 | > 3
O=c1ccn(C2CC(F)C(CNC(c3ccccc3)(c3ccccc3)c3ccccc3)O2)c(=O)[nH]1 (centres undefined) | > 1000 | 30 | 3.6 | 47 |  | > 1000 | 5.3 | 12 | > 63 | > 83
Cc1ccc(S(=O)(=O)OC[C@H]2O[C@@H](n3ccc(=O)[nH]c3=O)C[C@@H]2O)cc1 | > 1000 | > 236 | 44 | > 236 |  | > 1000 | > 13 | 142 | > 79 | > 7
CCCCC(=O)OC[C@H]1O[C@@H](n2ccc(=O)[nH]c2=O)C[C@@H]1O | > 1000 | > 289 | 147 | > 284 |  | > 1000 | > 16 | 228 | 96 | > 4
CC(C)(C)[Si](C)(C)O[C@H]1C[C@H](n2ccc(=O)[nH]c2=O)O[C@@H]1COP(=O)(Oc1ccccc1)Oc1ccccc1 | > 1000 | > 157 | 12 | 10 |  | 116 | 6 | 597 | > 17 | > 1.7
NCC1OC(n2ccc(=O)[nH]c2=O)CC1O (centres undefined) | > 1000 |  |  |  | Not Relevant | > 1000 |  | > 1000 |  | 
O=C(NCC1OC(n2ccc(=O)[nH]c2=O)CC1O)c1ccccc1 (centres undefined) | 469 | > 272 | 120 | > 272 |  | > 1000 | > 15 | 178 | > 91 | 2.6
NS(=O)(=O)NC(=O)OCC1C=CC(n2ccc(=O)[nH]c2=O)O1 (centres undefined) | 799 | 262 | 40 | > 270 |  | > 1000 | > 150 | 82 | > 90 | 9.7
CCCCC(=O)NCC1OC(n2ccc(=O)[nH]c2=O)CC1O (centres undefined) | > 1000 | > 289 | 149 | > 289 |  | > 1000 | > 16 | 189 | > 97 | > 5
CC(=O)OC[C@H]1O[C@@H](n2ccc(=O)[nH]c2=O)C[C@@H]1O | > 1000 | 64 | 13 | 273 |  | > 1000 | > 19 | 294 | > 111 | > 3
CCOP(=O)(CC(=O)OC[C@H]1O[C@@H](n2ccc(=O)[nH]c2=O)C[C@@H]1O[Si](C)(C)C(C)(C)C)OCC |  |  | 40 | 75 | Not Relevant | > 1000 | 18 | 217 | > 58 | 
CC(=O)NCC1OC(n2ccc(=O)[nH]c2=O)CC1O (centres undefined) | > 1000 | > 335 | 194 | > 335 | Not Relevant | > 1000 | > 19 | > 1000 | > 112 | 
CC(C)(C)[Si](C)(C)OC1CC(n2ccc(=O)[nH]c2=O)OC1CNP(=O)(Oc1ccccc1)Oc1ccccc1 (centres undefined) | 232 | 18 | 28 | 6 |  | > 1000 | 4 | 67 | < 6 | 3.5
O=c1ccn(C2CC(O)C(CNP(=O)(Oc3ccccc3)Oc3ccccc3)O2)c(=O)[nH]1 (centres undefined) | > 1000 | > 196 | > 196 | > 65 |  | > 1000 | > 11 | 26 | > 65 | > 38
NS(=O)(=O)OC[C@H]1O[C@@H](n2ccc(=O)[nH]c2=O)C[C@@H]1O | > 1000 |  | 145 | > 293 | Not Relevant | 707 | > 163 | > 1000 | > 98 | 
O=c1ccn([C@H]2C[C@H](O)[C@@H](COP(=O)(Oc3ccccc3)Oc3ccccc3)O2)c(=O)[nH]1 | 135 | > 196 | 52 | > 196 |  | > 1000 | > 11 | 238 | > 65 | 0.6
CC(C)(C)[Si](C)(C)O[C@H]1C[C@H](n2ccc(=O)[nH]c2=O)O[C@@H]1COC(c1ccccc1)(c1ccccc1)c1ccccc1 | > 1000 | > 154 | 25 | 247 |  | 454 | 1 | 515 | 17 | > 1.9
